Screening results as filed in PubChem.
Apaf-1 inh: inhibitors of human Apaf-1 apoptosome; O14727; reconstituted apoptosome caspase-3 activity, DEVD-Rh110 fluorescence; inhibition, % at 20 µM; 0.71% of 330,000 active; active means inhibition of at least 40% at 20 µM
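Material: reconstituted apoptosome with Apaf-1, cytochrome c, caspase-9, procaspase-3, dATP; medium: pH 7.5 Hepes buffer with CHAPS, BSA, DTT; also added: cytochrome c and DEVD-Rh110 substrate; timing: 30 min plus 50 min, RT; signal: Rh110 fluorescence intensity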
SENP8 block-1: inhibitors of human SENP8 protease; recombinant SENP8, Nedd8 substrate fluorescence; inhibition, % at 20 µM; 0.64% of 360,000 active; AID 602440; in the data active means inhibition mostly above about 40%, no sharp cut-off; inactive means mostly below about 27%
Target sequence (Q96LD8 whole entry, looked up): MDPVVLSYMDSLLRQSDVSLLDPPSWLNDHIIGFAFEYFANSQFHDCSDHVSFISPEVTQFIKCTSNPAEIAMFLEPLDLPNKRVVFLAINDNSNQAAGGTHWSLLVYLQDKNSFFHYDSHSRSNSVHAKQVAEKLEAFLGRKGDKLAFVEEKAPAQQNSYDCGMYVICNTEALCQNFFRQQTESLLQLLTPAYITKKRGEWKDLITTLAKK
UBC13 inh: inhibitors of human UBC13 polyubiquitin chain formation. P61088. TR-FRET. inhibition, % at 20 µM. 0.47% of 330,000 active; in the data active means inhibition above about 45%, passing the limit was not always enough; inconclusive means no clear call, values can overlap the other calls
Target sequence (P61088 whole entry, looked up): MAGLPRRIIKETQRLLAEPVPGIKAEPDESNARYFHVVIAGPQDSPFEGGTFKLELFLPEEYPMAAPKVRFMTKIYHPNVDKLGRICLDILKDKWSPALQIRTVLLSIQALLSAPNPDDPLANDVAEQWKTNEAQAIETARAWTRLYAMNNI
SENP8 block-2: inhibitors of human SENP8 protease | AID 2540 | purified SENP8, Z-RLRGG-aminoluciferin cleavage, luminescence | inhibition, % at 10 µM | Q96LD8 | 1.2% of 330,000 active; in the data active means inhibition above about 50%
SENP7 inh: blocks the human protease SENP7. recombinant SENP7, Z-RLRGG-aminoluciferin luminescence, 40 min. inhibition, % at 5 µM. 1.5% of 330,000 active;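 active means inhibition above about 50% at the single test dose, limit read from the data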
SENP6 inh: SENP6 protease inhibition; Q9GZR1; Recombinant SENP6 catalytic domain, aminoluciferin luminescence; inhibition, % at 10 µM; 1.8% of 330,000 active;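 active means inhibition above about 50% at the single tested dose, limit read from the data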
SENP8 conf: confirmation of human SENP8 protease inhibitors; 40% of 6,200 active; inhibition, % at 12.5 µM; AID 488912; shares compounds with SENP7 inh; Recombinant SENP8, Z-RLRGG-aminoluciferin luminescence, 60 min;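 active means mean inhibition across replicates above about 50%, limit read from the data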
SENP6 conf: confirmation of human SENP6 protease inhibitors; shares compounds with SENP7 inh; recombinant SENP6, Z-RLRGG-aminoluciferin luminescence; inhibition, % at 12.5 µM; 58% of 6,200 active
SENP7 conf: human SENP7 inhibition, confirmed; shares compounds with SENP7 inh; AID 488917; inhibition, % at 12.5 µM; 69% of 6,200 active; recombinant SENP7, Z-RLRGG-aminoluciferin luminescence, 40 min
Casp3 SENP sel: selectivity test for SENP inhibitors: human caspase-3 inhibition; shares compounds with SENP7 inh; purified caspase-3, Z-DEVD-aminoluciferin luminescence, 60 min; inhibition, % at 12.5 µM; 60% of 6,200 active; AID 488918;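 active means mean inhibition above about 50%, limit read from the data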
Target sequence (P42574 28-227 limits assumed): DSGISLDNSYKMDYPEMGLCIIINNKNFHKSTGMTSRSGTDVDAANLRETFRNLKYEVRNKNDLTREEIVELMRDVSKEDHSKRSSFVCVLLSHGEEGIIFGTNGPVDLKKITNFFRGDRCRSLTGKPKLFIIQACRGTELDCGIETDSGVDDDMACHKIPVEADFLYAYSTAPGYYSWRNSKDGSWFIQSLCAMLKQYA
SENP luc ctr: counter-screen for SENP inhibitors: luminescence interference; AID 488919; Pre-incubated SENP8/Z-RLRGG-aminoluciferin, luciferase luminescence interference; inhibition, % at 12.5 µM; shares compounds with SENP7 inh; 39% of 6,200 active;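 active means mean inhibition above about 50% when retested at one dose, limit read from the data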
Hits are given with their value; n = inactive; u = inconclusive; x = no result shown. The list is not random: actives were taken first. Their share in the collection is about 3%.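 How the source made its calls, unless noted: active means mean inhibition above about 50% in the one-dose retest (limit read from the data); inactive means the rest.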

SMILES	Apaf-1 inh	SENP8 block-1	UBC13 inh	SENP8 block-2	SENP7 inh	SENP6 inh	SENP8 conf	SENP6 conf	SENP7 conf	Casp3 SENP sel	SENP luc ctr
Cc1ccc(-c2cc(NC(=O)c3ccccc3)on2)cc1	n	n	n	52	87	50	n	n	92	63	n
Cc1ccc2c(c1)[C@H]1OCC[C@H]1[C@@H](c1ccncc1)N2	n	n	n	n	n	n	x	x	x	x	x
O=C(N/N=C/c1cc([N+](=O)[O-])ccc1O)c1ccc2c(c1)OCCO2	n	n	n	85	89	93	n	n	n	n	n
CN(N=Nc1cccc([N+](=O)[O-])c1)c1ccccc1	n	n	n	n	n	50.8	n	50.1	73.3	n	n
O=C(c1cc2c(s1)CCCCC2)N1CCN(c2ncccn2)CC1	n	n	n	n	n	n	x	x	x	x	x
CCCOc1ccc(NC(=O)CC2Nc3ccccc3NC2=O)cc1 (stereo not given)	n	n	n	n	n	n	x	x	x	x	x
CCN1CCN(c2ccc(S(=O)(=O)N3CCCCC3)cc2NC(=O)/C=C/c2ccc([N+](=O)[O-])cc2)CC1	n	n	n	n	n	n	x	x	x	x	x
OC(c1ccc(CN2CCCCC2)cc1)c1ncc(-c2ccccc2F)[nH]1 (stereo not given)	x	n	x	x	x	x	x	x	x	x	x
O/N=C/c1ccccc1OCc1ccccc1F	n	n	n	n	n	n	x	x	x	x	x
N/C(=N\OC(=O)CCC1CCCC1)c1ccccc1	n	n	n	n	n	69	72	71	89	83	53
Cc1cccc(NC(=O)/C(C#N)=C/c2ccc(Cl)cc2)n1	n	n	n	n	n	n	x	x	x	x	x
COc1ccc2c(CC(=O)NNC(=O)c3cccs3)coc2c1	n	n	n	n	n	n	x	x	x	x	x
O=C(c1cc2c(s1)CCCC2)N1CCN(Cc2ccc3c(c2)OCO3)CC1	n	n	n	n	n	n	x	x	x	x	x
COC(=O)C(C(=O)OC)c1ccccc1CNS(=O)(=O)c1ccc(C)cc1	x	n	x	x	x	x	x	x	x	x	x
Cc1ccnc(NC(=O)c2cccs2)c1	n	n	n	n	57	54	51	51	84	86	62
O=C(O)c1cccc(NC(=O)c2cccc(S(=O)(=O)N3CCc4ccccc43)c2)c1	n	n	n	n	n	54	n	n	70	n	n
C[C@H](CO)N1C[C@H](C)[C@@H](CN(C)S(=O)(=O)c2cccs2)OCc2cnnn2CCCC1=O	x	n	x	x	x	x	x	x	x	x	x
O=C(/C=C/c1ccccc1)Nc1ccc2c(c1)OCCO2	n	n	n	66.9	75.0	74.3	74.0	71.2	87.7	64.7	74.9
O=C(O)c1ccc(-c2ccc(OS(=O)(=O)c3ccccc3F)cc2)cc1	n	n	n	n	n	56.5	n	n	59.8	n	n
O=c1c2ccccc2nnn1CSc1ccc2c(c1)OCCO2	n	n	n	n	63	n	72	70	87	72	71
CCOc1ccc([N+](=O)[O-])c(N)c1	n	n	n	n	n	n	x	x	x	x	x
CCCCC(=O)N(C)c1c(C)nc2ccc(C(=O)N3CCN(S(=O)(=O)CC)CC3)cn12	x	n	x	x	x	x	x	x	x	x	x
N#C/C(=C\c1ccc(OCc2ccc(Cl)cc2)cc1)C(=O)Nc1cccc(C(=O)O)c1	n	n	n	n	n	n	x	x	x	x	x
Cc1cc(NC(=O)c2sc3ccccc3c2O)no1	n	n	n	75	73	89	86	85	98	92	65
Cc1ccc(C(=O)N2CCc3ccccc32)o1	n	n	n	87.6	91.1	90.7	90.7	90.8	98.4	94.7	89.3
SMILES	Apaf-1 inh	SENP8 block-1	UBC13 inh	SENP8 block-2	SENP7 inh	SENP6 inh	SENP8 conf	SENP6 conf	SENP7 conf	Casp3 SENP sel	SENP luc ctr
CCOc1ccc(-n2cc(-c3ccc(OC)c(OC)c3)[nH]c2=S)cc1	n	n	n	53	n	73	n	n	n	n	n
CCN1CCN(S(=O)(=O)c2ccc(Cl)c(C(=O)N(C)Cc3ccc(Cl)cc3Cl)c2)CC1	n	n	n	n	n	n	x	x	x	x	x
N#Cc1c(/N=C/c2ccco2)sc2c1CCCCC2	n	n	n	94	96	92	n	98	69	75	n
COc1ccc(/C=C/C(=O)c2ccc3c(c2)OCO3)c(OC)c1	n	n	n	n	83	84	87	78	94	n	66
COc1ccc(C2Nc3ccccc3C(=O)N2Cc2ccco2)cc1COc1ccc(F)cc1 (stereo not given)	n	n	n	n	n	n	x	x	x	x	x
COc1cc(Nc2ccn3nc(-c4ccccc4Cl)cc3n2)cc(OC)c1OC	x	n	x	x	x	x	x	x	x	x	x
C[C@@H](NCCc1ccc(O)cc1)[C@@H](O)c1ccc(O)cc1	n	n	n	n	n	n	x	x	x	x	x
CC(C)c1ccc(CC(=O)N2CCC2(C)C(=O)NS(=O)(=O)c2cccc(OC(F)F)c2)cc1 (stereo not given)	x	n	x	x	x	x	x	x	x	x	x
Cc1cc(C)c2c(N)c3ccccc3nc2n1	n	n	n	n	n	n	x	x	x	x	x
CCOc1ccc(Nc2ccc([N+](=O)[O-])c3nonc23)cc1	n	n	n	65	n	71	64	60	84	61	65
Cc1ccc2c(c1)N=C(c1ccc(Cl)cc1)CO2	n	n	n	95.0	98.4	96.0	83.0	82.0	85.2	80.4	56.8
Cc1cc(C(=O)COC(=O)c2ccc(O)cc2O)c(C)n1-c1ccccc1	n	n	n	84.1	60.8	88.7	87.5	89.2	96.1	58.6	n
O=C(O)C1CCN(Cc2ccccn2)CC1	n	n	n	n	n	82.9	n	n	n	n	n
CCOC(=O)c1c(N)sc(C(=O)Nc2ccccc2F)c1C	n	n	n	73.7	78.3	81.1	62.8	63.0	87.5	67.1	n
N/C(=N\OC(=O)CCCc1ccccc1)c1ccccn1	n	n	n	n	n	50	n	n	73	73	54
COC(=O)C[C@@H]1CC[C@@H](NC(=O)C2CCC2)[C@@H](CO)O1	x	n	x	x	x	x	x	x	x	x	x
Nc1nc(-c2ccc3ccccc3c2)cs1	n	n	n	69	74	n	n	83	97	64	84
O=C(O)c1cccc(NC(=O)c2cccc(S(=O)(=O)Nc3cccc([N+](=O)[O-])c3)c2)c1	n	n	n	51.3	n	65.5	71.8	68.6	86.1	n	n
CC(C)c1ccc(NC(=O)C2(C)Cc3c(-c4ccc(N(C)C)cc4)ccnc3O2)cc1 (stereo not given)	x	n	x	x	x	x	x	x	x	x	x
COc1ccc(/C=C2/C(=O)N(c3ccccc3)N=C2C)cc1Br	87	46	n	n	n	n	x	x	x	x	x
Cc1ccc(C(NC(=O)C2CCN(Cc3ccc(Oc4ccccc4)cc3)CC2)c2ccccn2)cc1 (stereo not given)	x	n	x	x	x	x	x	x	x	x	x
